{"source": "ChEMBL document CHEMBL1649429", "about": "“Novel plasmid-encoded ceftazidime-hydrolyzing CTX-M-53 extended-spectrum beta-lactamase from Salmonella enterica serotypes Westhampton and Senftenberg” (Antimicrob Agents Chemother, 2009)", "proteins": {"B1": {"name": "Extended-spectrum beta-lactamase CTX-M-53 (Salmonella enterica subsp. enterica serovar Westhampton), Q2XPY6 (protein)", "chain": "MVKKSLRQFTLMATATVTLLLGSVPLYAQTVDVQQKLAELEQQSGGRLGVALINTADNSQILYRADERFAMCSTSKVMAVAAVLKKSESEPNLLNQRVEIKKSDLVNYNPIAEKHVNGTMSLAELSAAALQYSDNVAMNKLIAHVGGPASVTAFARQLGDETFRLDRTEPTLNTAIPGDPRDTTSPRAMAQTLRNLTLGKALGDSQRAQLVTWMKGNTTGAASIQAGLPASWVVGDKTGSGGYGTTNDIAVIWPKDRAPLILVIYFTQPQPKAESRRDVLASAAKIVTDGL"}, "B2": {"name": "Beta-lactamase CTX-M-16 (Escherichia coli), Q939N4 (protein)", "chain": "MVTKRVQRMMFAAAACIPLLLGSAPLYAQTSAVQQKLAALEKSSGGRLGVALIDTADNTQVLYRGDERFPMCSTSKVMAAAAVLKQSETQKQLLNQPVEIKPADLVNYNPIAEKHVNGTMTLAELSAAALQYSDNTAMNKLIAQLGGPGGVTAFARAIGDETFRLDRTEPTLNTAIPGDPRDTTTPRAMAQTLRQLTLGHALGETQRAQLVTWLKGNTTGAASIRAGLPTSWTAGDKTGSGGYGTTNDIAVIWPQGRAPLVLVTYFTQPQQNAESRRDVLASAARIIAEGL"}, "B3": {"name": "Beta-lactamase CTX-M-27 (Escherichia coli), Q840M4 (protein)", "chain": "B2 chain with A234V"}}, "key": {"[1]": {"substrate": "CC(=O)OCC1=C(C(=O)O)N2C(=O)[C@@H](NC(=O)Cc3cccs3)[C@H]2SC1", "assay": "(§1) Activity of Salmonella enterica serotype Westhampton beta-lactamase CTX-M-53", "conditions": "Salmonella enterica subsp. enterica serovar Westhampton", "summary_of_the_method": "(§2)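 CTX-M-53 was purified from E. coli DH5 carrying recombinant pCTX-M-53, grown in brain heart infusion with cefotaxime 2 µg/ml for 18 h at 37°C. Cells were sonicated in 20 mM MES-NaOH pH 6.0, and nucleic acids removed with spermine. The enzyme was purified by SP Sepharose ion exchange and Superose 12 gel filtration. Km and kcat were measured by computerized microacidimetry, three determinations each.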"}, "[2]": {"substrate": "CC(C)(O/N=C(\\C(=O)N[C@@H]1C(=O)N2C(C(=O)[O-])=C(C[n+]3ccccc3)CS[C@H]12)c1csc(N)n1)C(=O)O", "assay": "as §1", "conditions": "Salmonella enterica subsp. enterica serovar Westhampton", "summary_of_the_method": "as §2"}, "[3]": {"substrate": "CC1(C)S[C@@H]2[C@H](NC(=O)Cc3ccccc3)C(=O)N2[C@H]1C(=O)O", "assay": "as §1", "conditions": "Salmonella enterica subsp. enterica serovar Westhampton", "summary_of_the_method": "as §2"}, "[4]": {"substrate": "CC1(C)S[C@@H]2[C@H](NC(=O)[C@H](C(=O)O)c3ccsc3)C(=O)N2[C@H]1C(=O)O", "assay": "as §1", "conditions": "Salmonella enterica subsp. enterica serovar Westhampton", "summary_of_the_method": "as §2"}, "[5]": {"substrate": "CC1(C)S[C@@H]2[C@H](NC(=O)[C@H](N)c3ccc(O)cc3)C(=O)N2[C@H]1C(=O)O", "assay": "as §1", "conditions": "Salmonella enterica subsp. enterica serovar Westhampton", "summary_of_the_method": "as §2"}, "[6]": {"substrate": "CCN1CCN(C(=O)N[C@@H](C(=O)N[C@@H]2C(=O)N3[C@@H]2SC(C)(C)[C@@H]3C(=O)O)c2ccccc2)C(=O)C1=O", "assay": "as §1", "conditions": "Salmonella enterica subsp. enterica serovar Westhampton", "summary_of_the_method": "as §2"}, "[7]": {"substrate": "CO/N=C(\\C(=O)N[C@@H]1C(=O)N2C(C(=O)O)=C(COC(C)=O)CS[C@H]12)c1csc(N)n1", "assay": "as §1", "conditions": "Salmonella enterica subsp. enterica serovar Westhampton", "summary_of_the_method": "as §2"}, "[8]": {"substrate": "CO/N=C(\\C(=O)N[C@@H]1C(=O)N2C(C(=O)O)=C(COC(N)=O)CS[C@H]12)c1ccco1", "assay": "as §1", "conditions": "Salmonella enterica subsp. enterica serovar Westhampton", "summary_of_the_method": "as §2"}, "[9]": {"substrate": "CO/N=C(\\C(=O)N[C@@H]1C(=O)N2C(C(=O)[O-])=C(C[n+]3cccc4c3CCC4)CS[C@H]12)c1csc(N)n1", "assay": "as §1", "conditions": "Salmonella enterica subsp. enterica serovar Westhampton", "summary_of_the_method": "as §2"}, "[10]": {"substrate": "C[C@H]1[C@H](NC(=O)/C(=N\\OC(C)(C)C(=O)O)c2csc(N)n2)C(=O)N1S(=O)(=O)O", "assay": "as §1", "conditions": "Salmonella enterica subsp. enterica serovar Westhampton", "summary_of_the_method": "as §2"}, "[11]": {"substrate": "CC(=O)OCC1=C(C(=O)O)N2C(=O)[C@@H](NC(=O)Cc3cccs3)[C@H]2SC1", "assay": "(§3) Ratio of Kcat/Km for Salmonella enterica serotype Westhampton beta-lactamase CTX-M-53", "conditions": "Salmonella enterica subsp. enterica serovar Westhampton", "summary_of_the_method": "as §2"}, "[12]": {"substrate": "CC(C)(O/N=C(\\C(=O)N[C@@H]1C(=O)N2C(C(=O)[O-])=C(C[n+]3ccccc3)CS[C@H]12)c1csc(N)n1)C(=O)O", "assay": "as §3", "conditions": "Salmonella enterica subsp. enterica serovar Westhampton", "summary_of_the_method": "as §2"}, "[13]": {"substrate": "CC1(C)S[C@@H]2[C@H](NC(=O)Cc3ccccc3)C(=O)N2[C@H]1C(=O)O", "assay": "as §3", "conditions": "Salmonella enterica subsp. enterica serovar Westhampton", "summary_of_the_method": "as §2"}, "[14]": {"substrate": "CC1(C)S[C@@H]2[C@H](NC(=O)[C@H](C(=O)O)c3ccsc3)C(=O)N2[C@H]1C(=O)O", "assay": "as §3", "conditions": "Salmonella enterica subsp. enterica serovar Westhampton", "summary_of_the_method": "as §2"}, "[15]": {"substrate": "CC1(C)S[C@@H]2[C@H](NC(=O)[C@H](N)c3ccc(O)cc3)C(=O)N2[C@H]1C(=O)O", "assay": "as §3", "conditions": "Salmonella enterica subsp. enterica serovar Westhampton", "summary_of_the_method": "as §2"}, "[16]": {"substrate": "CCN1CCN(C(=O)N[C@@H](C(=O)N[C@@H]2C(=O)N3[C@@H]2SC(C)(C)[C@@H]3C(=O)O)c2ccccc2)C(=O)C1=O", "assay": "as §3", "conditions": "Salmonella enterica subsp. enterica serovar Westhampton", "summary_of_the_method": "as §2"}, "[17]": {"substrate": "CO/N=C(\\C(=O)N[C@@H]1C(=O)N2C(C(=O)O)=C(COC(C)=O)CS[C@H]12)c1csc(N)n1", "assay": "as §3", "conditions": "Salmonella enterica subsp. enterica serovar Westhampton", "summary_of_the_method": "as §2"}, "[18]": {"substrate": "CO/N=C(\\C(=O)N[C@@H]1C(=O)N2C(C(=O)O)=C(COC(N)=O)CS[C@H]12)c1ccco1", "assay": "as §3", "conditions": "Salmonella enterica subsp. enterica serovar Westhampton", "summary_of_the_method": "as §2"}, "[19]": {"substrate": "CO/N=C(\\C(=O)N[C@@H]1C(=O)N2C(C(=O)[O-])=C(C[n+]3cccc4c3CCC4)CS[C@H]12)c1csc(N)n1", "assay": "as §3", "conditions": "Salmonella enterica subsp. enterica serovar Westhampton", "summary_of_the_method": "as §2"}, "[20]": {"substrate": "C[C@H]1[C@H](NC(=O)/C(=N\\OC(C)(C)C(=O)O)c2csc(N)n2)C(=O)N1S(=O)(=O)O", "assay": "as §3", "conditions": "Salmonella enterica subsp. enterica serovar Westhampton", "summary_of_the_method": "as §2"}, "[21]": {"substrate": "C[C@H]1[C@H](NC(=O)/C(=N\\OC(C)(C)C(=O)O)c2csc(N)n2)C(=O)N1S(=O)(=O)O", "conditions": "Escherichia coli"}, "[22]": {"substrate": "CC(C)(O/N=C(\\C(=O)N[C@@H]1C(=O)N2C(C(=O)[O-])=C(C[n+]3ccccc3)CS[C@H]12)c1csc(N)n1)C(=O)O", "conditions": "Escherichia coli"}, "[23]": {"substrate": "C[C@H]1[C@H](NC(=O)/C(=N\\OC(C)(C)C(=O)O)c2csc(N)n2)C(=O)N1S(=O)(=O)O", "conditions": "Escherichia coli", "remark": "listed apart in the source"}, "[24]": {"substrate": "CC(C)(O/N=C(\\C(=O)N[C@@H]1C(=O)N2C(C(=O)[O-])=C(C[n+]3ccccc3)CS[C@H]12)c1csc(N)n1)C(=O)O", "conditions": "Escherichia coli", "remark": "listed apart in the source"}}, "note": "Where a chain is given by its changes, count along the chain named."}
{"protein": "B1", "values": [{"measurement": "Km", "setting": "[1]", "result": 122, "unit": "µM"}, {"measurement": "kcat", "setting": "[1]", "result": 2000, "unit": "s⁻¹"}, {"measurement": "Km", "setting": "[2]", "result": 174, "unit": "µM"}, {"measurement": "kcat", "setting": "[2]", "result": 14, "unit": "s⁻¹"}, {"measurement": "Km", "setting": "[3]", "result": 10, "unit": "µM"}, {"measurement": "kcat", "setting": "[3]", "result": 135, "unit": "s⁻¹"}, {"measurement": "Km", "setting": "[4]", "result": 18, "unit": "µM"}, {"measurement": "kcat", "setting": "[4]", "result": 10, "unit": "s⁻¹"}, {"measurement": "Km", "setting": "[5]", "result": 40, "unit": "µM"}, {"measurement": "kcat", "setting": "[5]", "result": 85, "unit": "s⁻¹"}, {"measurement": "Km", "setting": "[6]", "result": 12, "unit": "µM"}, {"measurement": "kcat", "setting": "[6]", "result": 90, "unit": "s⁻¹"}, {"measurement": "Km", "setting": "[7]", "result": 180, "unit": "µM"}, {"measurement": "kcat", "setting": "[7]", "result": 585, "unit": "s⁻¹"}, {"measurement": "Km", "setting": "[8]", "result": 80, "unit": "µM"}, {"measurement": "kcat", "setting": "[8]", "result": 292, "unit": "s⁻¹"}, {"measurement": "Km", "setting": "[9]", "result": 125, "unit": "µM"}, {"measurement": "kcat", "setting": "[9]", "result": 710, "unit": "s⁻¹"}, {"measurement": "Km", "setting": "[10]", "result": 14, "unit": "µM"}, {"measurement": "kcat", "setting": "[10]", "result": 4, "unit": "s⁻¹"}, {"measurement": "kcat/Km", "setting": "[11]", "result": "1.64e+07", "unit": "M⁻¹ s⁻¹"}, {"measurement": "kcat/Km", "setting": "[12]", "result": 100000, "unit": "M⁻¹ s⁻¹"}, {"measurement": "kcat/Km", "setting": "[13]", "result": "1.35e+07", "unit": "M⁻¹ s⁻¹"}, {"measurement": "kcat/Km", "setting": "[14]", "result": 500000, "unit": "M⁻¹ s⁻¹"}, {"measurement": "kcat/Km", "setting": "[15]", "result": "2.1e+06", "unit": "M⁻¹ s⁻¹"}, {"measurement": "kcat/Km", "setting": "[16]", "result": "7.5e+06", "unit": "M⁻¹ s⁻¹"}, {"measurement": "kcat/Km", "setting": "[17]", "result": "3.2e+06", "unit": "M⁻¹ s⁻¹"}, {"measurement": "kcat/Km", "setting": "[18]", "result": "3.6e+06", "unit": "M⁻¹ s⁻¹"}, {"measurement": "kcat/Km", "setting": "[19]", "result": "5.7e+06", "unit": "M⁻¹ s⁻¹"}, {"measurement": "kcat/Km", "setting": "[20]", "result": 300000, "unit": "M⁻¹ s⁻¹"}]}
{"protein": "B2", "values": [{"measurement": "Km", "setting": "[21]", "result": 17, "unit": "µM"}, {"measurement": "kcat/Km", "setting": "[22]", "result": 0.04, "unit": "s⁻¹"}]}
{"protein": "B3", "values": [{"measurement": "Km", "setting": "[23]", "result": 17, "unit": "µM"}, {"measurement": "kcat/Km", "setting": "[24]", "result": 0.01, "unit": "s⁻¹"}]}
